The source made the active and inactive calls. No cut-off for these calls is given here.
Assays:
[1] = target: T1, Glutamate NMDA receptor; GRIN1/GRIN2A (Homo sapiens, UniProt Q05586+Q12879); test: Antagonist activity against NR1-1a/NR2A NMDA receptor (unknown origin) expressed in mouse recombinant L(tk-) cells assessed as inhibition of glycine and glutamate induced excitotoxicity incubated for 12 hrs by LDH assay; type: cell-based
In short: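 Mouse fibroblast L(tk-) cells stably carrying a dexamethasone-inducible vector encoding GluN1a and GluN2A. Receptor expression was induced with dexamethasone in the presence of ketamine to limit cell damage. Cells were exposed to (S)-glutamate, glycine and a range of test concentrations for 12 h. Cell death was read as LDH released from lysed cells, measured by formazan dye formation.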

[2] = Displacement of [3H]DTG from sigma2 receptor in rat liver membranes incubated for 120 mins by scintillation counting method in presence of pentazocine; type: cell membranes, Membrane
In short: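 σ2 binding on rat liver membranes using the nonselective radioligand [3H]-DTG. […] Nonspecific binding defined with 10 µM unlabelled DTG. Affinity reported as Ki.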

[3] = Displacement of [3H]MK801 from NMDA receptor PCP binding site in guinea pig brain cortex membranes incubated for 120 mins by scintillation counting method; type: cell membranes, Cavia porcellus
[4] = target: Sigma non-opioid intracellular receptor 1 (Cavia porcellus, UniProt Q60492); test: Displacement of [3H]-(+)-pentazocine from sigma 1 receptor in guinea pig brain membranes incubated for 120 mins by scintillation counting method in the presence of pentazocine; type: cell membranes, Membrane
[5] = Selectivity index, ratio of Ki for sigma2 receptor in rat liver membranes to Ki for sigma 1 receptor in guinea pig brain membranes; type: cell membranes
Mus musculus [6] = test: Potentiation of morphine-induced antinociception in CD-1 mouse assessed as increase in latency time at 50 mg/kg, sc dosed 30 mins before morphine injection and measured 60 mins post morphine injection by hot plate test; type: functional, organism-based
Mus musculus [7] = test: Potentiation of morphine-induced antinociception in CD-1 mouse assessed as increase in latency time at 30 mg/kg, sc dosed 30 mins before morphine injection and measured 30 to 90 mins post morphine injection by hot plate test; type: functional, organism-based
Mus musculus [8] = test: Antinociceptive activity in CD-1 mouse assessed as increase in latency time at 50 mg/kg, sc incubated for 30 mins by hot plate test; type: functional, organism-based
In short: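 Hot plate test in mice with test compound given alone s.c. at doses up to 50 mg/kg. Reaction latency read out as %MPE.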

[9] = target: T1, Glutamate NMDA receptor; GRIN1/GRIN2A; test: Binding affinity to NMDA receptor (unknown origin); type: protein-complex assay
In short: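 PCP site of the NMDA receptor in pig brain cortex membranes. Competition binding against [3H]-(+)-MK-801. Nonspecific binding was defined with a large excess of unlabelled (+)-MK-801. Values are reported as Ki.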

T1 sequence (Q12879 whole entry, other chains not shown): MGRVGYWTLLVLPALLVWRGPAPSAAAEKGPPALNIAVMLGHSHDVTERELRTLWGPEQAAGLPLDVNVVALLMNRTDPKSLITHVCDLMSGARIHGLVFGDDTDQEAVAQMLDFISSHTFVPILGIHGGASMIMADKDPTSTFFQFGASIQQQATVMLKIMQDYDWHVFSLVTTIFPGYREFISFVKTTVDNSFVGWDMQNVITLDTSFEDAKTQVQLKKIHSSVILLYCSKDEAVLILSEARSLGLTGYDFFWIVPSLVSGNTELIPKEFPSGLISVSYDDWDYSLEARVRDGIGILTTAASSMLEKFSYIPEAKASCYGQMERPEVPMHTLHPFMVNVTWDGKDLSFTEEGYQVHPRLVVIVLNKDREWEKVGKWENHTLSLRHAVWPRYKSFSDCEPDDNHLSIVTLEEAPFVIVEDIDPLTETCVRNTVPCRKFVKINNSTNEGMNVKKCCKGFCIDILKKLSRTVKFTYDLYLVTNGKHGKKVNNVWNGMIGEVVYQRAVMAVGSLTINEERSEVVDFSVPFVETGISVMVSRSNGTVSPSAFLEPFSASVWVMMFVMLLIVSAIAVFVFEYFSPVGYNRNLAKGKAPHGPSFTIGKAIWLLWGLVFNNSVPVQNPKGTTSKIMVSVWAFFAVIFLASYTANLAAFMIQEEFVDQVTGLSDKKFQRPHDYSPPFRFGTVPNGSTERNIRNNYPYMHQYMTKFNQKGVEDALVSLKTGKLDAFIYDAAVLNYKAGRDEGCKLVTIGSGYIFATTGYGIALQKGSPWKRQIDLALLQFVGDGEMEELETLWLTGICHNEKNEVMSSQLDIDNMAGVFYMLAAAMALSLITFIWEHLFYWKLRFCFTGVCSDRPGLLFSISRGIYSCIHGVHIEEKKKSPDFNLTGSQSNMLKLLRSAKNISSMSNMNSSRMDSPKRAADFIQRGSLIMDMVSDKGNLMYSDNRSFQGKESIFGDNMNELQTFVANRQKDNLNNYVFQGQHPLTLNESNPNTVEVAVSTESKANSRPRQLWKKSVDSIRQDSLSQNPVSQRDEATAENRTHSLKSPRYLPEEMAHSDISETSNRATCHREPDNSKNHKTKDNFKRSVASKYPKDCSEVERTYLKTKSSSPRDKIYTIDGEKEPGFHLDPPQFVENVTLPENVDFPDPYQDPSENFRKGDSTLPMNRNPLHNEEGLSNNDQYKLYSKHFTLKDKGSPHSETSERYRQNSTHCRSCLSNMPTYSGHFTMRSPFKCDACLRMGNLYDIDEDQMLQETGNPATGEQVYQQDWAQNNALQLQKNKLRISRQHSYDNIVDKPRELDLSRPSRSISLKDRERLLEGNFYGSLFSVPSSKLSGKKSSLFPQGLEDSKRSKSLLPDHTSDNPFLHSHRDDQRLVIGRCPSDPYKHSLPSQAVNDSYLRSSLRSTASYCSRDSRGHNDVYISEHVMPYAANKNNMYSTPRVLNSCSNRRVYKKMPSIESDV
Sequence of Sigma non-opioid intracellular receptor 1 (Q60492 whole entry): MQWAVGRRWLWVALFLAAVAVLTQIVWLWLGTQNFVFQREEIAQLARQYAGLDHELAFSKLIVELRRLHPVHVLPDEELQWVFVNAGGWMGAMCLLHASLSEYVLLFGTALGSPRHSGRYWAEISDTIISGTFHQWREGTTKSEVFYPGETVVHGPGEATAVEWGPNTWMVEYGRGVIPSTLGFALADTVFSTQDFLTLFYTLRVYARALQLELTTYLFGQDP

Q: With `NCC1COCC(c2ccccc2)(c2ccccc2)O1` (stereo not given) as the compound, how does the IC50 [1] read?
A: 0.0242 µM

Q: What about the Ki [2] of the same compound?
A: 5.8 µM

Q: What about the Ki [3] of the same compound?
A: 0.712 µM

Q: What about the Ki [4] of the same compound?
A: > 10 µM

Q: Which results are given for `NCCC1COCC(c2ccccc2)(c2ccccc2)O1` (stereo not given)?
A: Ki [2]: > 10 µM; Ki [3]: > 10 µM; Ki [4]: > 10 µM

Q: Which Ki [2] does the source give for `NCC1COC(c2ccccc2)(c2ccccc2)CO1` (stereo not given) here?
A: > 10 µM

Q: And the Ki [3]?
A: > 10 µM

Q: And the Ki [4]?
A: 1.4 µM

Q: For `NCCC1COC(c2ccccc2)(c2ccccc2)CO1` (stereo not given), which Ki [2] is on record?
A: > 10 µM

Q: And the Ki [3]?
A: > 10 µM

Q: And the Ki [4]?
A: > 10 µM

Q: For `c1ccc(CNCC2COCC(c3ccccc3)(c3ccccc3)O2)cc1` (stereo not given), which Ki [2] is on record?
A: 1.6 µM

Q: What about the Ki [3] of the same compound?
A: > 10 µM

Q: And the Ki [4]?
A: 4.9 µM

Q: With `c1ccc(CNCCC2COCC(c3ccccc3)(c3ccccc3)O2)cc1` (stereo not given) as the compound, how does the Ki [2] read?
A: > 10 µM

Q: What about the Ki [3] of the same compound?
A: > 10 µM

Q: What about the Ki [4] of the same compound?
A: 0.502 µM

Q: With `c1ccc(CNCC2COC(c3ccccc3)(c3ccccc3)CO2)cc1` (stereo not given) as the compound, how does the Ki [2] read?
A: 1 µM

Q: What about the Ratio Ki [5] of the same compound?
A: 136

Q: What about the Activity (Mus musculus [6]) of the same compound?
A: Active

Q: What about the Activity (Mus musculus [7]) of the same compound?
A: inactive

Q: And the Ki [3]?
A: > 10 µM

Q: And the Ki [4]?
A: 0.00737 µM

Q: What about the Activity (Mus musculus [8]) of the same compound?
A: inactive

Q: For `c1ccc(CNCCC2COC(c3ccccc3)(c3ccccc3)CO2)cc1` (stereo not given), which Ki [2] is on record?
A: 0.841 µM

Q: What about the Ki [3] of the same compound?
A: > 10 µM

Q: What about the Ki [4] of the same compound?
A: 0.297 µM

Q: Which Ki [2] does the source give for `c1ccc(CNCC2CCOC(c3ccccc3)(c3ccccc3)O2)cc1` (stereo not given) here?
A: 0.111 µM

Q: What about the Ki [3] of the same compound?
A: > 10 µM

Q: What about the Ki [4] of the same compound?
A: 3 µM

Q: What does the source list for `NC[C@@H]1COC[C@H](c2ccccc2)O1` (racemic)?
A: Ki [2]: > 10 µM; Ki [3]: > 10 µM; Ki [4]: > 10 µM

Q: What does the source list for `NC[C@H]1COC[C@H](c2ccccc2)O1` (racemic)?
A: Ki [2]: > 10 µM; Ki [3]: > 10 µM; Ki [4]: > 10 µM

Q: Which Ki [2] does the source give for `CC[C@]1(c2ccccc2)COC[C@@H](CN)O1` (racemic) here?
A: > 10 µM

Q: And the Ki [3]?
A: > 10 µM

Q: And the Ki [4]?
A: > 10 µM

Q: Which Ki [2] does the source give for `CC[C@]1(c2ccccc2)COC[C@H](CN)O1` (racemic) here?
A: > 10 µM

Q: What about the Ki [3] of the same compound?
A: > 10 µM

Q: What about the Ki [4] of the same compound?
A: > 10 µM

Q: Which IC50 [1] does the source give for `NC[C@@H]1COC[C@@](c2ccccc2)(C2CCCCC2)O1` (racemic) here?
A: 0.0712 µM

Q: And the Ki [2]?
A: > 10 µM

Q: What about the Ki [3] of the same compound?
A: 0.893 µM

Q: And the Ki [4]?
A: > 10 µM

Q: With `NC[C@H]1COC[C@@](c2ccccc2)(C2CCCCC2)O1` (racemic) as the compound, how does the IC50 [1] read?
A: 0.0177 µM

Q: What about the Ki [2] of the same compound?
A: 2.5 µM

Q: What about the Ki [3] of the same compound?
A: 0.413 µM

Q: And the Ki [4]?
A: > 10 µM

Q: Which results are given for `NC[C@@H]1CO[C@H](c2ccccc2)CO1` (racemic)?
A: Ki [2]: > 10 µM; Ki [3]: > 10 µM; Ki [4]: > 10 µM

Q: For `NC[C@H]1CO[C@H](c2ccccc2)CO1` (racemic), which Ki [2] is on record?
A: > 10 µM

Q: What about the Ki [3] of the same compound?
A: > 10 µM

Q: What about the Ki [4] of the same compound?
A: > 10 µM

Q: With `c1ccc(CNC[C@@H]2COC[C@H](c3ccccc3)O2)cc1` (racemic) as the compound, how does the Ki [2] read?
A: > 10 µM

Q: And the Ki [3]?
A: > 10 µM

Q: What about the Ki [4] of the same compound?
A: 0.155 µM

Q: Which results are given for `c1ccc(CNC[C@H]2COC[C@H](c3ccccc3)O2)cc1` (racemic)?
A: Ki [2]: 4.3 µM; Ki [3]: > 10 µM; Ki [4]: 0.542 µM

Q: Which results are given for `CC[C@]1(c2ccccc2)COC[C@@H](CNCc2ccccc2)O1` (racemic)?
A: Ki [2]: > 10 µM; Ki [3]: > 10 µM; Ki [4]: 0.543 µM

Q: Which results are given for `CC[C@]1(c2ccccc2)COC[C@H](CNCc2ccccc2)O1` (racemic)?
A: Ki [2]: > 10 µM; Ki [3]: > 10 µM; Ki [4]: 0.607 µM

Q: Which Ki [2] does the source give for `c1ccc(CNC[C@@H]2COC[C@@](c3ccccc3)(C3CCCCC3)O2)cc1` (racemic) here?
A: 4.9 µM

Q: And the Ki [3]?
A: > 10 µM

Q: And the Ki [4]?
A: 1.5 µM

Q: What does the source list for `c1ccc(CNC[C@H]2COC[C@@](c3ccccc3)(C3CCCCC3)O2)cc1` (racemic)?
A: Ki [2]: > 10 µM; Ki [3]: > 10 µM; Ki [4]: 2.7 µM

Q: With `c1ccc(CNC[C@@H]2CO[C@H](c3ccccc3)CO2)cc1` (racemic) as the compound, how does the Ki [2] read?
A: 0.698 µM

Q: What about the Ki [3] of the same compound?
A: > 10 µM

Q: And the Ki [4]?
A: 0.192 µM

Q: Which results are given for `c1ccc(CNC[C@@H]2CO[C@@H](c3ccccc3)CO2)cc1` (racemic)?
A: Ki [2]: > 10 µM; Ratio Ki [5]: > 270; Ki [3]: > 10 µM; Ki [4]: 0.037 µM

Q: What does the source list for `c1ccc(CNC[C@@H]2CCO[C@H](c3ccccc3)O2)cc1` (racemic)?
A: Ki [2]: 0.174 µM; Ki [3]: > 10 µM; Ki [4]: 0.314 µM

Q: For `c1ccc(C2(c3ccccc3)OC[C@H]([C@@H]3CCCCN3)O2)cc1` [DEXOXADROL], which IC50 [1] is on record?
A: 0.0097 µM

Q: With `Cc1ccccc1NC(=N)Nc1ccccc1C` [DITOLYLGUANIDINE] as the compound, how does the Ki [2] read?
A: 0.064 µM

Q: With `CN[C@]1(c2ccccc2Cl)CCCCC1=O` [ESKETAMINE] as the compound, how does the IC50 [1] read?
A: 0.0114 µM

Q: What about the Ki [3] of the same compound?
A: 0.419 µM

Q: Which results are given for `CC[C@]1(c2ccccc2)OC[C@H]([C@@H]2CCCCN2)O1` [ETOXADROL]?
A: Ki [9]: 0.022 µM; Ki [3]: 0.022 µM

Q: Which IC50 [1] does the source give for `c1ccc(C2(N3CCCCC3)CCCCC2)cc1` [PHENCYCLIDINE] here?
A: 0.0118 µM

Q: And the Ki [3]?
A: 0.028 µM
